Measured values as given in ChEMBL document CHEMBL2375256, “Functionalized indoleamines as potent, drug-like inhibitors of isoprenylcysteine carboxyl methyltransferase (Icmt)” (Eur J Med Chem, 2013).
Converted amounts (≈) assume the structure as drawn.

How the values were obtained:
[1] = Half life in rat liver microsomes at 3 uM; type: ADME, Microsome
Method in brief: (§1)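 Compound at 3 µM was incubated with pooled male rat liver microsomes (0.3 mg protein/mL) in 0.1 M phosphate buffer pH 7.4 with 1 mM EDTA. The reaction was started with NADPH (1 mM final) at 37 °C and sampled at 0, 5, 15, 30 and 45 min.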

[2] = Intrinsic clearance in rat liver microsomes at 3 uM; type: ADME, Microsome; conditions: read-out: CLH; method in brief: as §1
HepG2 = test: Antiproliferative activity against human HepG2 cells after 72 hrs […]; type: functional, cell-based; conditions: HepG2, 72 h
PC-3 = test: Antiproliferative activity against human PC3 cells after 72 hrs […]; type: functional, cell-based; conditions: PC-3, 72 h
MDA-MB-231 = test: Antiproliferative activity against human MDA-MB-231 cells after 72 hrs […]; type: functional, cell-based; conditions: MDA-MB-231, 72 h
[3] = target: Protein-S-isoprenylcysteine O-methyltransferase (Homo sapiens, UniProt O60725); test: Inhibition of recombinant Icmt (unknown origin) expressed in Sf9 cells assessed as transfer of methyl group from [3H]-S-adenosylmethionine to [3H]-biotin-S-farnesyl-L-cysteine after 30 mins
Sequence of Protein-S-isoprenylcysteine O-methyltransferase (O60725 whole entry): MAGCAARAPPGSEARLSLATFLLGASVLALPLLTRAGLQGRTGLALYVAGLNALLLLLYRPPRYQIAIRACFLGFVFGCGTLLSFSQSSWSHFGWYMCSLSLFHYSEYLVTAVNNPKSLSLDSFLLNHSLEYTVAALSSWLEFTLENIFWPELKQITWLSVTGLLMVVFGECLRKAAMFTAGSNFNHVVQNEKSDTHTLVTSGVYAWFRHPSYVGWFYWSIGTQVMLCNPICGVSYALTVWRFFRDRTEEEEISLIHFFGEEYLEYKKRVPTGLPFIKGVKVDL
Method in brief: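 Icmt membrane protein was diluted to 0.03 mg/mL in 70 mM HEPES, 100 mM NaCl, 5 mM MgCl2, 3 mM DTT, pH 7.5, and preincubated with inhibitor. The reaction was started with a mix of BFC, SAM and [3H]SAM and run 30 min at 37 °C. It was quenched with excess SAM, captured on streptavidin SPA beads overnight at ambient temperature, and counted. IC50 was taken from % activity versus log concentration, with two independent determinations.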

[4] = Aqueous solubility of the compound at pH 7.4 after 24 hrs agitation; type: physicochemical
IMR-90 = test: Antiproliferative activity against human IMR90 cells after 72 hrs […]; type: cell-based; conditions: IMR-90, 72 h
MIA PaCa-2 = test: Antiproliferative activity against human MIAPaCa2 cells after 72 hrs by MTT assay; type: functional, cell-based; conditions: MIA PaCa-2, 72 h

SMILES	IC50 (PC-3) [µM]	IC50 (MDA-MB-231) [µM]	further results
CCCCCCCCn1cc(CC(N)=O)c2cc(-c3cccc(C)c3)ccc21	21.3	22.1	half-life at 3 µM [1]: 44.8 min; microsomal CLint at 3 µM [2]: 53.6 µL/min/mg; IC50 (HepG2): 19.3 µM
CCCCCCCCn1cc(CN(CC)CC)c2cc(-c3ccc(S(=O)(=O)NC)cc3)ccc21		10.2	
CCCCCCCCn1cc(CN(CC)CC)c2cc(-c3ccc(S(C)(=O)=O)cc3)ccc21	4.74	5.56	
CCCCCCCCn1cc(CN(CC)CC)c2cccc(F)c21		8.87	
CCCCCCCCn1cc(CN(CC)CC)c2cc(F)ccc21		7.36	IC50 [3]: 4.42 µM
CCCCCCCCn1cc(CN(CC)CC)c2cc(-c3ccc(C#N)cc3)ccc21	6.11	10.8	
CCCCCCCCn1cc(CN(CC)CC)c2cc(-c3cccc(O)c3)ccc21	14.9	18.1	
CCCCCCCCn1cc(CN(CC)CC)c2c(F)cccc21		7.5	
CCCCCCCCn1cc(CN(CC)CC)c2cc(-c3cncnc3)ccc21	8.47	11.1	IC50 (IMR-90): 9.84 µM
CCCCCCCCn1cc(CN(CC)CC)c2ccc(F)cc21		9.14	IC50 [3]: 2.22 µM

More lines, main results first:

IC50 (PC-3) [µM]	IC50 (MDA-MB-231) [µM]	SMILES	further results
5.88	5.14	CCCCCCCCn1cc(CN(CC)CC)c2cc(-c3ccncc3F)ccc21	IC50 [3]: 0.96 µM
1.92	2.52	CCCCCCCCn1cc(CN(CC)CC)c2cc(-c3ccc(N(C)C)nc3)ccc21	IC50 [3]: 1.63 µM
6.31	5.14	CCCCCCCCn1cc(CN(CC)CC)c2cc(-c3cccc(C)c3)ccc21	half-life at 3 µM [1]: 26.9 min; microsomal CLint at 3 µM [2]: 85.8 µL/min/mg; solubility at 24 h [4]: 1.1 µM (≈ 0.445 µg/mL); IC50 (IMR-90): 5.26 µM; IC50 (HepG2): 4.9 µM
5.84	5.5	CCCCCCCCn1cc(CN(CC)CC)c2cc(-c3cccnc3)ccc21	IC50 (IMR-90): 5.52 µM
5.74	3.85	CCCCCCCCn1cc(CN(CC)CC)c2cc(-c3cnc(C#N)nc3)ccc21	
2.55	2.48	CCCCCCCCn1cc(CN(CC)CC)c2cc(-c3cnc(N)nc3)ccc21	half-life at 3 µM [1]: 11.3 min; microsomal CLint at 3 µM [2]: 204 µL/min/mg; IC50 (IMR-90): 2.65 µM; IC50 (MIA PaCa-2): 1.6 µM; IC50 (HepG2): 1.65 µM
